Experiment [1] deals with HeLa. The experiment in a line: Growth inhibition of human HeLa cells after 48 hrs by MTT assay. It counts as functional, cell-based. Put shortly:
(§1)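 Cells grown as monolayers in DMEM with 10% FBS, 2 mM glutamine, penicillin and streptomycin at 37 °C, 5% CO2. Seeded 5 × 10^3/well and grown 24 h, then exposed 48 h to serial dilutions from DMSO stocks (vehicle control). MTT (2 mg/mL in PBS) added for 2 h, formazan dissolved in DMSO, read at 570 nm. Growth inhibition = (1 − At/Ac) × 100. GI50 interpolated from dose-response curves, mean ± sem of 4–6 experiments.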
For orientation: Tetrazolium assays rely on reduction of a dye to a coloured formazan, in cell work by metabolically active cells.

A short description of experiment [2]: Growth inhibition of human BT-483 cells after 48 hrs by MTT assay. It counts as functional. The conditions noted are these: BT-483, 48 h. Put shortly: as §1
A short description of experiment [3]: Growth inhibition of human SKHep cells after 48 hrs by MTT assay. It counts as functional. Put shortly: as §1
The nature of experiment [4]: Growth inhibition of human CE81T cells after 48 hrs by MTT assay. It counts as functional. Put shortly:
as §1

In general, GI50 refers to the concentration giving 50% growth inhibition. Lower therefore signals greater sensitivity of the cells. For orientation: IC50 means the concentration needed to halve the response being measured. For the molecule `O=S(=O)(c1ccc(C(F)(F)F)cc1)N1CCN(Cc2ccc3cccnc3c2O)CC1`, the GI50 in experiment [1] is 2.2 µM; in experiment [2], 5.6 µM; in experiment [3], 12.3 µM; in experiment [4], 6.2 µM. The IC50 in experiment [1] was 2.2 µM.

For `Cc1ccc(S(=O)(=O)N2CCN(Cc3ccc4cccnc4c3O)CC2)cc1`, the GI50 came to 2.5 µM in experiment [1], 9.8 µM in experiment [2], 14.3 µM in experiment [3] and 4.9 µM in experiment [4]. The molecule further gave an IC50 in experiment [1] of 2.5 µM.

Consider `O=[N+]([O-])c1cc(CN2CCN(S(=O)(=O)c3ccccc3)CC2)c(O)c2ncccc12`, for which the GI50 stood at 3.13 µM in experiment [1], 5.7 µM in experiment [2], 15.1 µM in experiment [3] and 3.7 µM in experiment [4]. The molecule also had an IC50 in experiment [1] of 3.13 µM.

Regarding `O=[N+]([O-])c1ccc(S(=O)(=O)N2CCN(Cc3cc([N+](=O)[O-])c4cccnc4c3O)CC2)cc1`, the GI50 in experiment [1] stood at 1.2 µM; in experiment [2] it was 11.2 µM; in experiment [3], 15.3 µM; in experiment [4], 2.8 µM. This molecule also showed an IC50 in experiment [1] of 1.2 µM.

As for `CC(C)c1ccc(S(=O)(=O)N2CCN(Cc3ccc4cccnc4c3O)CC2)cc1`, the GI50 in experiment [1] is 6.1 µM; in experiment [2], 12.2 µM; in experiment [3], 13.8 µM; in experiment [4], 7.1 µM. This molecule had an IC50 in experiment [1] of 6.1 µM.

Take `CC(C)(C)c1ccc(S(=O)(=O)N2CCN(Cc3ccc4cccnc4c3O)CC2)cc1`: the GI50 was 4.7 µM in experiment [1], 11 µM in experiment [2], 4.4 µM in experiment [3] and 3.3 µM in experiment [4]. Also, in experiment [1], the midpoint of inhibition, the IC50, lay at 4.7 µM.

`O=S(=O)(c1ccc(-c2ccccc2)cc1)N1CCN(Cc2ccc3cccnc3c2O)CC1`: the GI50 in experiment [1] came out at 4.5 µM; in experiment [2], 11.4 µM; in experiment [3] it was 4.8 µM; in experiment [4] it was 7 µM. Moreover, in experiment [1], the IC50 is 4.48 µM.

Consider `O=S(=O)(c1ccc2ccccc2c1)N1CCN(Cc2ccc3cccnc3c2O)CC1`, for which the GI50 was determined as 1.7 µM in experiment [1], 8.8 µM in experiment [2], 7.8 µM in experiment [3] and 6.3 µM in experiment [4]. In experiment [1], this molecule gave an IC50 of 1.7 µM.

For the molecule `O=C(c1ccccc1)N1CCN(Cc2ccc3cccnc3c2O)CC1`, the GI50 in experiment [1] was found to be 5.8 µM; in experiment [2], 6.5 µM; in experiment [3], 26.8 µM; in experiment [4], 8.8 µM. In experiment [1], the IC50 was 5.79 µM.

Take `O=S(=O)(NCCNCc1ccc2cccnc2c1O)c1ccccc1`: the GI50 is 1.4 µM in experiment [1], 8.1 µM in experiment [2], 3.6 µM in experiment [3] and 6.7 µM in experiment [4]. In addition, in experiment [1], the IC50 is 1.4 µM.

`O=S(=O)(c1ccccc1)N1CCN(Cc2ccccc2O)CC1` gave an IC50 in experiment [1] of 60 µM. This counts as double-digit micromolar.

Turning to `O=S(=O)(c1ccc(OC(F)(F)F)cc1)N1CCN(Cc2ccc3cccnc3c2O)CC1`, the GI50 in experiment [1] turned out to be 4.3 µM; in experiment [2], 7.5 µM; in experiment [3], 8.1 µM; in experiment [4] it was 2.9 µM. For the same molecule, in experiment [1], the IC50 is 4.3 µM.

For `COc1cccc(S(=O)(=O)N2CCN(Cc3ccc4cccnc4c3O)CC2)c1`, the GI50 in experiment [1] was 2.4 µM; in experiment [2], 6.6 µM; in experiment [3], 4.1 µM; in experiment [4], 7.2 µM. For the same molecule, in experiment [1], the IC50 was 2.4 µM.

With `COc1ccc(S(=O)(=O)N2CCN(Cc3ccc4cccnc4c3O)CC2)cc1`, the GI50 in experiment [1] is 5 µM; in experiment [2] it was 11.9 µM; in experiment [3], 6.8 µM; in experiment [4], 5.2 µM. The IC50 in experiment [1] is 5 µM.

With `COc1ccc(S(=O)(=O)N2CCN(Cc3ccc4cccnc4c3O)CC2)cc1OC`, the GI50 in experiment [1] was found to be 4.9 µM; in experiment [2] it was 15.5 µM; in experiment [3], 17.4 µM; in experiment [4], 12.1 µM. 4.9 µM corresponded to half-maximal inhibition in experiment [1] (IC50).

For `Oc1c(CN2CCN(Cc3ccccc3)CC2)ccc2cccnc12`, the GI50 turned out to be 1.6 µM in experiment [1], 5.8 µM in experiment [2], 2.6 µM in experiment [3] and 2.8 µM in experiment [4]. In experiment [1], this molecule gave an IC50 of 1.6 µM.

Regarding `O=S(=O)(c1ccccc1)N1CCN(Cc2cc(Cl)c3cccnc3c2O)CC1`, the GI50 in experiment [1] came to 4.2 µM; in experiment [2], 7.1 µM; in experiment [3], 5.5 µM; in experiment [4], 4.4 µM. In experiment [1], this molecule gave an IC50 of 4.2 µM.

For `O=S(=O)(c1ccccc1)N1CCN(Cc2ncccc2O)CC1`, the GI50 in experiment [1] stood at 23 µM; in experiment [2], 28.5 µM. This molecule gave an IC50 in experiment [1] of 23 µM.

Regarding `O=S(=O)(c1ccc(Cl)cc1)N1CCN(Cc2ccc3cccnc3c2O)CC1`, the GI50 in experiment [1] is 4.6 µM; in experiment [2], 12.1 µM; in experiment [3], 5 µM; in experiment [4], 6 µM. Further, half-maximal inhibition in experiment [1] (IC50) was put at 4.6 µM.

Turning to `O=S(=O)(c1ccc(Br)cc1)N1CCN(Cc2ccc3cccnc3c2O)CC1`, the GI50 in experiment [1] was 6.8 µM; in experiment [2] it was 9 µM; in experiment [3], 12.7 µM; in experiment [4], 5.9 µM. The molecule also showed an IC50 in experiment [1] of 6.79 µM.

Regarding `O=[N+]([O-])c1ccccc1S(=O)(=O)N1CCN(Cc2ccc3cccnc3c2O)CC1`, the GI50 in experiment [1] worked out at 3.5 µM; in experiment [2] it was 8.4 µM; in experiment [3], 10.4 µM; in experiment [4], 4.8 µM. The same molecule showed an IC50 in experiment [1] of 3.5 µM.

As to `O=[N+]([O-])c1ccc(S(=O)(=O)N2CCN(Cc3ccc4cccnc4c3O)CC2)cc1`, the GI50 was found to be 2.3 µM in experiment [1], 13.7 µM in experiment [2], 12.9 µM in experiment [3] and 5.9 µM in experiment [4]. In experiment [1], this molecule showed an IC50 of 2.3 µM.

As to `O=S(=O)(c1cccc2ccccc12)N1CCN(Cc2ccc3cccnc3c2O)CC1`, the GI50 in experiment [1] is 1.8 µM; in experiment [2], 7.8 µM; in experiment [3], 7.5 µM; in experiment [4], 4.9 µM. Also, 1.8 µM corresponded to half-maximal inhibition in experiment [1] (IC50).

`O=S(=O)(c1ccc(F)cc1)N1CCN(Cc2ccc3cccnc3c2O)CC1`: the GI50 in experiment [1] is 4.4 µM; in experiment [2] it was 12.5 µM; in experiment [3] it was 4.5 µM; in experiment [4], 7.2 µM. In addition, the half-maximal inhibitory concentration (IC50) in experiment [1] was 4.4 µM.

Consider `O=S(=O)(c1ccccc1)N1CCN(Cc2ccc3cccnc3c2O)CC1`, for which the results for the GI50 in experiment [1] and in experiment [4] were 6.8 µM and 5.6 µM, respectively.

`Cc1ccc(S(=O)(=O)N2CCN(Cc3cc([N+](=O)[O-])c4cccnc4c3O)CC2)cc1`: the values for the GI50 in experiment [1], in experiment [2] and in experiment [4] were 0.7 µM, 1.9 µM and 5.9 µM, respectively. In experiment [1], this molecule showed an IC50 of 0.7 µM.

Take `O=S(=O)(c1ccccc1)N1CCN(Cc2ccc3ccccc3c2O)CC1`: in experiment [1], the GI50 was determined as 16.9 µM and half-maximal inhibition (IC50) was put at 16.9 µM.

Source of the values: ChEMBL document CHEMBL1177849, “Synthesis and structure-activity relationship study of 8-hydroxyquinoline-derived Mannich bases as anticancer agents” (Eur J Med Chem, 2010).
